# Experimental data from ChEMBL document CHEMBL4196091 (Eur J Med Chem, 2018).
# The source made the active and inactive calls. No cut-off for these calls is given here.
# Tests used:
# [1] = system: A549; test: Cell cycle arrest in human A549 cells assessed as accumulation at G2/M phase at 3 nM after 24 hrs by propidium iodide staining based flow cytometry; assay type: functional
# Procedure, shortened: (§1)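 A549 cells maintained in DMEM (1 g/L glucose, 2 mM glutamine, penicillin/streptomycin/amphotericin B, 10% FBS) and treated for 24 h. Cells were then fixed, RNase-treated and stained with propidium iodide. DNA content was measured by flow cytometry to give cell-cycle phase distribution, including a sub-G1 peak. Data are means (±SD) of two experiments.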
# [2] = system: HT-29; test: Antiproliferative activity against human HT-29 cells after 2 days by MTT assay; assay type: functional, cell-based; conditions: HT-29, 48 h
# [3] = system: MCF7; test: Antiproliferative activity against human MCF7 cells after 2 days by MTT assay; assay type: functional, cell-based; conditions: MCF7, 48 h
# [4] = system: A549; test: Antiproliferative activity against human A549 cells after 2 days by MTT assay; assay type: functional, cell-based; conditions: A549, 48 h
# [5] = system: HEK293; test: Antiproliferative activity against HEK293 cells after 2 days by MTT assay; assay type: ADME, cell-based; conditions: Homo sapiens, HEK293, 48 h
# [6] = system: A549; test: Cell cycle arrest in human A549 cells assessed as accumulation at sub-G0 phase at 15 nM after 24 hrs by propidium iodide staining based flow cytometry (reference value: 2 +/- 1%); assay type: functional; procedure, shortened: as §1
# [7] = system: A549; test: Cell cycle arrest in human A549 cells assessed as accumulation at G0/G1 phase at 15 nM after 24 hrs by propidium iodide staining based flow cytometry (reference value: 73 +/- 3%); assay type: functional; procedure, shortened: as §1
# [8] = system: A549; test: Cell cycle arrest in human A549 cells assessed as accumulation at S phase at 15 nM after 24 hrs by propidium iodide staining based flow cytometry (reference value: 15 +/- 6%); assay type: functional; procedure, shortened: as §1
# [9] = system: A549; test: Cell cycle arrest in human A549 cells assessed as accumulation at G2/M phase at 15 nM after 24 hrs by propidium iodide staining based flow cytometry (reference value: 11 +/- 4%); assay type: functional; procedure, shortened: as §1
# [10] = system: HT-29; test: Downregulation of c-Myc gene expression in human HT-29 cells assessed as c-Myc mRNA level at […] after 48 hrs by RT-PCR method (reference value: 100%); assay type: functional
# [11] = system: HT-29; test: Downregulation of hTERT gene expression in human HT-29 cells assessed as hTERT mRNA level at […] after 48 hrs by RT-PCR method (reference value: 100%); assay type: functional
# [12] = system: HT-29; test: Downregulation of VEGF gene expression in human HT-29 cells assessed as VEGF mRNA level at […] after 48 hrs by RT-PCR method (reference value: 100%); assay type: functional
# [13] = system: HT-29; test: Inhibition of VEGF protein secretion in human HT-29 cells assessed as VEGF protein level at […] after 48 hrs by ELISA (reference value: 100%); assay type: functional; parameters: scale not given: the % may be the effect or the level left
# [14] = system: A549; test: Cell cycle arrest in human A549 cells assessed as accumulation at sub-G0 phase at 50 nM after 24 hrs by propidium iodide staining based flow cytometry (reference value: 2 +/- 1%); assay type: functional; procedure, shortened: as §1
# [15] = system: A549; test: Cell cycle arrest in human A549 cells assessed as accumulation at G0/G1 phase at 50 nM after 24 hrs by propidium iodide staining based flow cytometry (reference value: 73 +/- 3%); assay type: functional; procedure, shortened: as §1
# [16] = system: A549; test: Cell cycle arrest in human A549 cells assessed as accumulation at S phase at 50 nM after 24 hrs by propidium iodide staining based flow cytometry (reference value: 15 +/- 6%); assay type: functional; procedure, shortened: as §1
# [17] = system: A549; test: Cell cycle arrest in human A549 cells assessed as accumulation at G2/M phase at 50 nM after 24 hrs by propidium iodide staining based flow cytometry (reference value: 11 +/- 4%); assay type: functional; procedure, shortened: as §1
# [18] = system: A549; test: Cell cycle arrest in human A549 cells assessed as accumulation at sub-G0 phase at 20 nM after 24 hrs by propidium iodide staining based flow cytometry (reference value: 2 +/- 1%); assay type: functional; procedure, shortened: as §1
# [19] = system: A549; test: Cell cycle arrest in human A549 cells assessed as accumulation at G0/G1 phase at 20 nM after 24 hrs by propidium iodide staining based flow cytometry (reference value: 73 +/- 3%); assay type: functional; procedure, shortened: as §1
# [20] = system: A549; test: Cell cycle arrest in human A549 cells assessed as accumulation at S phase at 20 nM after 24 hrs by propidium iodide staining based flow cytometry (reference value: 15 +/- 6%); assay type: functional; procedure, shortened: as §1
# [21] = system: A549; test: Cell cycle arrest in human A549 cells assessed as accumulation at G2/M phase at 20 nM after 24 hrs by propidium iodide staining based flow cytometry (reference value: 11 +/- 4%); assay type: functional; procedure, shortened: as §1
# [22] = system: HT-29; test: Downregulation of c-Myc gene expression in human HT-29 cells assessed as c-Myc mRNA level at 10 nM after 48 hrs by RT-PCR method (reference value: 100%); assay type: functional
# Procedure, shortened: (§2)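 HT-29 cells were taken at 70–80% confluence and seeded at 1.5 x 10^5 per well. After 24 h they were exposed to compound for 48 h. Total RNA was isolated and TaqMan RT-qPCR run for VEGF-A, c-MYC and hTERT, normalized to β-actin. Expression is given as percent of DMSO control, with at least three measurements and one-sample t-tests.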
# [23] = system: HT-29; test: Downregulation of hTERT gene expression in human HT-29 cells assessed as hTERT mRNA level at 10 nM after 48 hrs by RT-PCR method (reference value: 100%); assay type: functional; procedure, shortened: as §2
# [24] = system: HT-29; test: Downregulation of VEGF gene expression in human HT-29 cells assessed as VEGF mRNA level at 10 nM after 48 hrs by RT-PCR method (reference value: 100%); assay type: functional; procedure, shortened: as §2
# [25] = system: HT-29; test: Inhibition of VEGF protein secretion in human HT-29 cells assessed as VEGF protein level at 10 nM after 48 hrs by ELISA (reference value: 100%); assay type: functional; parameters: scale not given: the % may be the effect or the level left
Structure (SMILES),Activity [1],IC50 [2] [nM],IC50 [3] [nM],IC50 [4] [nM],IC50 [5] [nM],Activity [6] [%],Activity [7] [%],Activity [8] [%],Activity [9] [%],Activity [10] [%],Activity [11] [%],Activity [12] [%],Activity [13] [%],Activity [14] [%],Activity [15] [%],Activity [16] [%],Activity [17] [%],further results
COc1cc2c(c(OC)c1OC)-c1ccc(OC)c(=O)cc1[C@@H](NC(=O)c1ccc(Cl)cc1)CC2,Active,1.79,6.7,6.6,10.1,2,27,14,48,37,73,37,54,–,–,–,–,–
COc1cc2c(c(OC)c1OC)-c1ccc(OC)c(=O)cc1[C@@H](NC(=O)c1ccccc1C)CC2,–,5.7,2.02,2,9,–,–,–,–,–,–,–,–,8,24,14,47,–
COc1cc2c(c(OC)c1OC)-c1ccc(OC)c(=O)cc1[C@@H](NC(=O)c1cccc(Cl)c1)CC2,Active,1.8,3.4,3.1,3,–,–,–,–,20,59,30,48,–,–,–,–,Activity [18]: 6%; Activity [19]: 24%; Activity [20]: 15%; Activity [21]: 57%
COc1cc2c(c(OC)c1OC)-c1ccc(OC)c(=O)cc1[C@@H](NC(=O)CI)CC2,–,10,4.1,31,19,–,–,–,–,–,–,–,–,–,–,–,–,Activity [22]: 42%; Activity [23]: 59%; Activity [24]: 42%; Activity [25]: 89%
COc1cc2c(c(OC)c1OC)-c1ccc(OC)c(=O)cc1[C@@H](NC(=O)c1ccccc1)CC2,–,8.1,5,10,13,–,–,–,–,–,–,–,–,4,29,28,40,–
COc1cc2c(c(OC)c1OC)-c1ccc(OC)c(=O)cc1[C@@H](NC(=O)c1ccccc1Cl)CC2,Active,2.3,4.5,13,5.93,3,11,26,55,38,54,32,54,–,–,–,–,–
